Six molecules from ChEMBL document CHEMBL1138580, “Natural polyprenylated benzophenones inhibiting cysteine and serine proteases” (Eur J Med Chem, 2009) can be followed below.

One test concerns the target T1, Papain (Carica papaya, UniProt P00784).
T1 sequence (P00784 whole entry): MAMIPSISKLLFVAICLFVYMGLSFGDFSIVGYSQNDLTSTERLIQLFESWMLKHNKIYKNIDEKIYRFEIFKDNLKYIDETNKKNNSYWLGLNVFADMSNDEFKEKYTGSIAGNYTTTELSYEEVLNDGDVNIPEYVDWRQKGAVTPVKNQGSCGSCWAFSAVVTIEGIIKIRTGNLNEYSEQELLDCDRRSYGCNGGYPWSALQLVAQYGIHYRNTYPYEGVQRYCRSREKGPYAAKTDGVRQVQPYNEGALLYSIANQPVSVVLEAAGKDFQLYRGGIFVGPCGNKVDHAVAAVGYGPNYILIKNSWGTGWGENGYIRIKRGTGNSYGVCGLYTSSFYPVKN
Briefly: Inhibition of Carica papaya papain by spectrofluorimetry. The method in brief: (§1)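 Enzyme (papain and CatB DTT 10 mM-activated; trypsin not) incubated 5 min at 25 °C with DMSO-dissolved inhibitor, five concentrations; Z-FR-AMC started reaction, AMC ex 380/em 460 nm. Papain: phosphate 50 mM pH 6.8, EDTA 1.0 mM, 7.8 nM. CatB: Tris–HCl 50 mM pH 7.5, EDTA 5 mM, 1.0 nM. Trypsin: Tris–HCl pH 7.5, CaCl2 10 mM, 56.1 nM. IC50 from time-course dose–response; triplicate.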

Test [1] in a line: Inhibition of trypsin by spectrofluorimetry.
The next test deals with Cathepsin B (Homo sapiens, UniProt P07858). Briefly: Inhibition of cathepsin B by spectrofluorimetry. The method in brief: as §1
In test [2] the target is T2, Papain (Carica papaya) (UniProt P00784).
T2 sequence (whole entry): T1 sequence (P00784 whole entry)
Briefly: Inhibition of Carica papaya papain at 50 uM preincubated for 5 mins before addition of increasing concentration of substrate Z-FR-AMC.

The nature of test [3]: Inhibition of trypsin at 50 uM preincubated for 5 mins before addition of increasing concentration of substrate Z-FR-AMC.
In test [4] the target is T2, Papain (Carica papaya). The test is described as follows: Inhibition of Carica papaya papain at 50 uM preincubated before DTT addition by fluorescence measurement.
The target in test [5] is T2, Papain (Carica papaya). The following applies: 0.2 uM.
Test [6] addresses T2, Papain (Carica papaya). The following applies: 0.5 uM.
Test [7] deals with T2, Papain (Carica papaya). Briefly: Inhibition of Carica papaya papain assessed as residual enzyme activity at 9 uM after 30 mins.
Test [8] can be described thus: Inhibition of trypsin assessed as residual enzyme activity at 10 uM after 30 mins.
A further test concerns the target T3, Cathepsin G (Homo sapiens, UniProt P08311).
T3 sequence (P08311 whole entry): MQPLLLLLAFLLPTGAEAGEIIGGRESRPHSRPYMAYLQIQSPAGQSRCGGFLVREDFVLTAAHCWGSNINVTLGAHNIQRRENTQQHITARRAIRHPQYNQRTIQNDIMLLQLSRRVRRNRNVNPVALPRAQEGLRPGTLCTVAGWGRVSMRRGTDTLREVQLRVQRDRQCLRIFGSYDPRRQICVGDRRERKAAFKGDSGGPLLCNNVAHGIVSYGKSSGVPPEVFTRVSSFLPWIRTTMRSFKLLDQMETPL
Briefly: Inhibition of cathepsin G by spectrofluorimetry.

Each structure is given as a SMILES string. The source made the active and inactive calls. The rule behind the calls is not given here.

What is called IC50 is the midpoint of a concentration-inhibition curve. A high value points to weaker potency. Consider `O=C(c1ccccc1O)c1ccc(O)cc1O`, for which the concentration for half-maximal inhibition (IC50) against Papain was determined as 693 µM; in test [1], 301 µM; at Cathepsin B it was 198 µM. Besides, the inhibition result (at Papain (Carica papaya) [2]; in [3]; at Papain (Carica papaya) [4]) was “inactive” in each case.

On to `O=C(c1ccccc1)c1ccccc1` [BENZOPHENONE], for which the concentration for half-maximal inhibition (IC50) at Papain came to 3460 µM; in [1] it was 3470 µM; against Cathepsin B, 289 µM. Besides, the inhibition entry (on Papain (Carica papaya) [2]; in test [3]; on Papain (Carica papaya) [4]) was “inactive” in each case.

`CC(C)C[C@H](NC(=O)[C@H]1O[C@@H]1C(=O)O)C(=O)NCCCCN=C(N)N` [E-64]: at Papain, half-maximal inhibition (IC50) required 0.047 µM. In addition, the inhibition result on Papain (Carica papaya) [5] and on Papain (Carica papaya) [6] was “Active” throughout.

Regarding `CC(C)=CC[C@H]1C[C@@]2(CC=C(C)C)C(=O)C(C(=O)c3ccccc3)=C(O)[C@H](C2=O)C1(C)C` [GARCINIAPHENONE], the IC50 amounted to 131 µM against Papain, 104 µM in test [1] and 103 µM against Cathepsin B. The inhibition result (on Papain (Carica papaya) [7]; in test [8]) was “Active” each time. The inhibition entry (at Papain (Carica papaya) [2]; in [3]; on Papain (Carica papaya) [4]) was “inactive” throughout.

`CC(C)=CCC[C@]1(C)[C@@H](CC=C(C)C)C[C@]2(CC=C(C)C)C(=O)[C@@]1(CC=C(C)C)C(=O)C(C(=O)c1ccc(O)c(O)c1)=C2O` [GUTTIFERONE A]: the IC50 on Papain turned out to be 1.9 µM; against Cathepsin B, 2.1 µM; against Cathepsin G, 2.7 µM. Besides, the inhibition result on Papain (Carica papaya) [7], at Papain (Carica papaya) [2] and on Papain (Carica papaya) [4] was “Active” each time.

For the molecule `CC(=O)N[C@@H](CC(C)C)C(=O)N[C@@H](CC(C)C)C(=O)N[C@H](C=O)CCCNC(=N)N` [LEUPEPTIN], half-maximal inhibition at Cathepsin B (IC50) was put at 0.047 µM.
